A selection: hits, their analogues and other compounds. The true share with any hit is near 3.1%.
KCNQ1 pot: potentiators or activators of KCNQ1 channel, primary screen, cell-based, thallium flux, high-throughput. CHO-K1 KCNQ1, thallium flux FluxOR fluorescence; hits give high values. B-score at 10 µM. 0.35% of 310,000 active. AID 2648, 2010;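 active means fluorescence ratio B-score, a plate-corrected score, at least three library SD, with initial intensity B-score within 5 SD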
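Schedule – 37 °C overnight plating, 90-min dark dye load, 20-min compound pretreatment · System – stable KCNQ1 CHO-K1 line · Probe or stimulus – thallium- and potassium-containing depolarizing buffer · Measured by – kinetic FluxOR fluorescence, 10 s baseline plus 110 s post-stimulus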
hERG protect: hERG rescue from dofetilide block, primary screen, cell-based, CHO-hERG, FluxOR thallium flux, dofetilide IC70; dofetilide IC70 present; Voltage-gated inwardly rectifying potassium channel KCNH2 (Homo sapiens), Q12809; activation (rescue from dofetilide block), less the hit threshold, % at 10 µM; 0.51% of 310,000 active;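 active means activation above the mean of controls blocked by dofetilide plus 5 SD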;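 further: thallium influx through hERG after potassium depolarization seen as dye fluorescence rise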
KCNK9 inh: KCNK9 potassium channel inhibitors, primary screen, HEK293 cells, thallium flux. B-score at 10 µM. Potassium channel subfamily K member 9 (Homo sapiens), Q9NPC2. FluxOR thallium flux fluorescence; hits give low values. 1.2% of 310,000 active;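 active means ratio B-score over 3 SD below the library mean, with starting fluorescence within 5 SD of its mean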;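 further: negative B-score means less thallium flux so channel inhibition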
Target sequence (Q9NPC2 whole entry, looked up): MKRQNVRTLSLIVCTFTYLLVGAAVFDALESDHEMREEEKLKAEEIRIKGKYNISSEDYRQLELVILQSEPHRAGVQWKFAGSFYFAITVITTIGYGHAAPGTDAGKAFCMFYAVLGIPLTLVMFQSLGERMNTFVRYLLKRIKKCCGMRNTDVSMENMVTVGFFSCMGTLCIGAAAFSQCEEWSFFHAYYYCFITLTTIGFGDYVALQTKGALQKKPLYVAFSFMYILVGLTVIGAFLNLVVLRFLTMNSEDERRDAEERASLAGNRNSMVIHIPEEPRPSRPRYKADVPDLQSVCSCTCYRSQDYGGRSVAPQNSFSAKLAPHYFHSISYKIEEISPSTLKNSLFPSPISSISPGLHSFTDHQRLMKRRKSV
KCNK3 block: human KCNK3 channel inhibitors, primary screen, CHO cells, FluxOR thallium flux, B-score; Potassium channel subfamily K member 3 (Homo sapiens), O14649; FluxOR fluorescence; hits give low values; B-score at 10 µM; 0.84% of 340,000 active; AID 602410, 2012;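 active means B-score under library mean minus 4 SD, starting fluorescence ratio at most library mean plus 5 SD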;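 further: more negative B-score means stronger inhibition of thallium flux through KCNK3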
KCNQ1 block: inhibitors of human KCNQ1 channel, primary screen, cell-based, thallium flux, high-throughput; Potassium voltage-gated channel subfamily KQT member 1 (Homo sapiens), P51787; CHO-K1 KCNQ1, FluxOR thallium flux fluorescence; hits give high values; B-score at 10 µM; 1.3% of 310,000 active;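 active means compounds whose thallium flux B-score, printed positive for inhibition, exceeds three library SD while starting fluorescence stays within three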;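 further: channel opened by potassium depolarization with thallium stimulus after 20 min compound exposure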
* marks the source's active call; other numbers are inactive results; i = inactive; x = no result shown.

SMILES	KCNQ1 pot	hERG protect	KCNK9 inh	KCNK3 block	KCNQ1 block
COc1cccc(C=NCC(C)N=Cc2cccc(OC)c2O)c1O (stereo unspecified)	i	5.2*	i	i	i
CC1CN(c2nc3ccccc3nc2C(C#N)C(=O)NCc2ccc3c(c2)OCO3)CC(C)O1 (stereo unspecified)	23*	-19	i	i	i
O=C(N/N=C/c1c(O)ccc2ccccc12)Nc1ccccc1	i	-9	i	i	6*
O=C(Nc1nc(-c2ccccc2)c(-c2ccccc2)o1)c1ccc(F)cc1	56*	5.6*	i	i	i
Cc1cccc(N(C)C(=O)CN(C)S(=O)(=O)c2ccc3c(c2)c(=O)n(C)c(=O)n3C)c1	i	-4	i	i	i
CCCOc1ccc(OC(=O)c2ccc(Br)o2)cc1	i	16*	i	i	i
COCCCNC(=O)Cc1ccc(S(=O)(=O)N2CCOCC2)s1	x	x	x	i	x
O=C(O)c1cc(S(=O)(=O)N2CCCCC2)ccc1N1CCCC1	x	x	x	i	x
COc1ccc([C@H]2/C=C\CN(S(=O)(=O)c3ccc4ccccc4c3)[C@@H](C)C(=O)N2Cc2ccc(F)cc2)cc1	i	-18	-7.8*	i	i
Cc1ccc(SCC(=O)NC(=O)Nc2ccc3c(c2)OCCO3)c(C)c1	i	-6	i	i	i
CC1CCCCC1NC(=O)Cn1nc(-c2ccccc2)ccc1=O (stereo unspecified)	i	4.9*	i	i	i
COC(=O)N/N=C/c1cc(C)n(-c2cccc3ccccc23)c1C	i	-5	-7*	i	i
CSCCC(NC(=O)COc1cccc2ccccc12)C(=O)O (stereo unspecified)	i	-2	i	i	i
Cc1ccc(NC(=S)NNC(=O)c2ccccc2O)c(C)c1	i	-8	i	i	10*
COCC(=O)Nc1cc(C)cn(Cc2ccc(F)cc2)c1=O	i	-17	i	i	i
CC1O[C@@H](O[C@H](C)CC[C@@H](C)O)C(O)C[C@H]1O (stereo partly specified)	i	-1	i	i	i
CCCCCCc1cc2cc(C(=O)OCC)c(=O)oc2cc1O	i	-4	i	i	8*
Cc1ccc(-c2nc(=S)c3c(n2Cc2ccco2)CC(C)(C)OC3)cc1	12*	-8	i	i	i
CCCCN(C(=O)c1cccc(S(=O)(=O)N(C)c2ccc(C)cc2)c1)c1c(N)n(CC(C)C)c(=O)[nH]c1=O	x	x	x	i	x
O=C(CSCc1cnn(-c2ccccc2)c1-n1cccc1)NCc1ccccn1	i	-10	i	i	i
CN(C)Cc1cc2ccccc2c2c1COC2	i	-10	i	i	i
Cc1sc2ncnc(NCC(O)c3ccc([N+](=O)[O-])cc3)c2c1C (stereo unspecified)	i	-15	i	i	9*
Cc1ccc(S(=O)(=O)N2CCOCC2)cc1NC(=O)COC(=O)CCOc1ccc(C(C)(C)C)cc1	i	-18	i	i	8*
Cc1onc(-c2ccccc2)c1C(=O)OCc1nnc(-c2ccccc2)o1	i	-10	i	i	i
CCC(=O)c1ccc(OC(=O)N2CCOCC2)cc1	i	-8	i	i	i
SMILES	KCNQ1 pot	hERG protect	KCNK9 inh	KCNK3 block	KCNQ1 block
O=C(CNC(c1ccccc1)c1ccccc1)NCc1ccccc1Cl	i	-7	i	i	i
O=C(CSc1nc2ccccc2c(=O)n1-c1ccc(F)cc1F)Nc1ccc2c(c1)CCC2	i	-11	-7.6*	i	i
COC(=O)c1ccc(C23CC4(C2)[C@H](CN(C)[C@@H]4c2ccccc2)C3c2ccccc2)cc1 (stereo partly specified)	i	-7	-6.6*	i	i
O=C(NC(=S)N1CCN(c2ccc(O)cc2)CC1)c1cccs1	i	-10	i	i	i
Cc1ccc(S(=O)(=O)n2c(CN3CCCC(C)C3)nc3ccccc32)cc1 (stereo unspecified)	i	-1	-7.5*	i	i
COC(=O)c1ccc(NN=Nc2ccc(C)cc2)cc1	i	5.1*	i	i	i
Oc1c(Br)cc(Br)cc1CNc1cnc2ccccc2c1	i	-10	i	i	6*
